Each block holds one compound with its values, some of them ahead of it.
What was measured:
Cytochrome P450 2D6 = Cytochrome P450 2D6 (Homo sapiens, UniProt P10635); experiment: (§1) Inhibition of CYP2D6 (unknown origin) using dextromethophan substrate at 20 uM; format: ADME; settings: 20 µM
Summary of the method: (§2)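 Human liver microsomes with probe substrate and an NADPH-regenerating system in 0.1 M potassium phosphate pH 7.4 at 37 °C, run in duplicate. Inhibitor at 0–20 μM (0–2.5 μM for one compound), eight concentrations. Reactions were stopped with acetonitrile/formic acid containing isotope-labelled internal standard, and metabolite area ratios were compared with and without inhibitor. IC50 was taken by linear interpolation between bracketing concentrations.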

[1] = molecular target: Coagulation factor X (Homo sapiens) (UniProt P00742); experiment: Inhibition of recombinant human factor 10a using ALPRTMFIQ substrate at up to 5 uM after 3 hrs
Summary of the method: (§3)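 In this microfluidic protease panel, enzyme and compound were preincubated 30 min at 25 °C. The peptide substrate was added and the reaction was incubated 3 h at 25 °C, then quenched (SDS, EDTA, iodoacetate). Activity was read as % substrate converted to product. Dose–response was singlicate, 12-point 3-fold dilutions spanning 5 μM to 0.028 nM. IC50 was the concentration leaving 50% activity relative to no-compound control.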

[2] = molecular target: Urokinase-type plasminogen activator (Homo sapiens) (UniProt P00749); experiment: Inhibition of recombinant human uPA using GRTSSVEP substrate at up to 5 uM after 3 hrs; summary of the method: as §3
Cytochrome P450 2B6 = molecular target: T1, Cytochrome P450 2B6 (Homo sapiens, UniProt P20813); experiment: (§4) Inhibition of CYP2B6 (unknown origin) using bupropion substrate at 20 uM; format: ADME; settings: 20 µM; summary of the method: as §2
T1 sequence (P20813 whole entry): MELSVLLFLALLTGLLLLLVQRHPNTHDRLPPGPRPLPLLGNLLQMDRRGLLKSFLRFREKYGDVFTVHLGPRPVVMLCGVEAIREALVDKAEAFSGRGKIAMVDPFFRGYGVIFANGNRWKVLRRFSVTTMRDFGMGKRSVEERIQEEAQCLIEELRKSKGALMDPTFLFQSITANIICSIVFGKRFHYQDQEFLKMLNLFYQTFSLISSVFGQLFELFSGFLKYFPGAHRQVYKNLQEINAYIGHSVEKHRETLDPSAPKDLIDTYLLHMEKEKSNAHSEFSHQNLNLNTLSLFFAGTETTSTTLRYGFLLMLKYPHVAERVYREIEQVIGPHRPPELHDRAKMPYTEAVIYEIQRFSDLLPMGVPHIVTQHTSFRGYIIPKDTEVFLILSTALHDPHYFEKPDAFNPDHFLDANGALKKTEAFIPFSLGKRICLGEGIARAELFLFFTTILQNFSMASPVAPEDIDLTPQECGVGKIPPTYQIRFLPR

Cytochrome P450 2C9 = Cytochrome P450 2C9 (Homo sapiens, UniProt P11712); experiment: (§5) Inhibition of CYP2C9 (unknown origin) using diclofenac substrate at 20 uM; format: ADME; settings: 20 µM; summary of the method: as §2
Cytochrome P450 2C8 = molecular target: T2, Cytochrome P450 2C8 (Homo sapiens, UniProt P10632); experiment: (§6) Inhibition of CYP2C8 (unknown origin) using amodiaquine substrate at 20 uM; format: ADME; settings: 20 µM; summary of the method: as §2
T2 sequence (P10632 whole entry): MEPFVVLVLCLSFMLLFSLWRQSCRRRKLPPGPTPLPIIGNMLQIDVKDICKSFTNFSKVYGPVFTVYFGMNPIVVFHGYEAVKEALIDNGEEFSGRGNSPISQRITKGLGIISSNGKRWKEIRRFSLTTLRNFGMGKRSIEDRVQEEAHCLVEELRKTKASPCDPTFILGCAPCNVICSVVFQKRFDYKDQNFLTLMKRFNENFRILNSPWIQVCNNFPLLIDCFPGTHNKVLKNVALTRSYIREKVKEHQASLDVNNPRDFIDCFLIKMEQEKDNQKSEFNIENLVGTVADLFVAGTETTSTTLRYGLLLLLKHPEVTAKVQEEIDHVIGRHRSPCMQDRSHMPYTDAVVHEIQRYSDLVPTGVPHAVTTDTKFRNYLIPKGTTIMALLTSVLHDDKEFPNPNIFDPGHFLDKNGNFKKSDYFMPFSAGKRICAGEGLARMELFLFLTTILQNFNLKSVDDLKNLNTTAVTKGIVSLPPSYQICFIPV

Liver microsome [3] = experiment: Half life in rat liver microsomes by LC-MS/MS analysis; format: ADME
Summary of the method: (§7)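 Compound at 1 μM with 1 mg/mL liver microsomes in 100 mM potassium phosphate pH 7.4 at 37 °C with shaking. Reaction started with 1 mM NADPH (final). Aliquots were taken at 0, 5, 10, 20, 40 and 60 min and quenched in acetonitrile. Parallel incubations without NADPH were run.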

Liver = experiment: Half life in mouse liver microsomes by LC-MS/MS analysis; format: ADME; summary of the method: as §7
Liver microsome [4] = experiment: Half life in human liver microsomes by LC-MS/MS analysis; format: ADME; summary of the method: as §7
CYP2D6 [5] = molecular target: T3, CYP2D6 (Homo sapiens, UniProt P10635); experiment: as §1; format: ADME; settings: probe dextromethophan; summary of the method: as §2
CYP2B6 [6] = molecular target: T4, CYP2B6 (Homo sapiens, UniProt P20813); experiment: as §4; format: ADME; settings: probe bupropion; summary of the method: as §2
CYP2C9 [7] = molecular target: T5, CYP2C9 (Homo sapiens, UniProt P11712); experiment: as §5; format: ADME; settings: probe diclofenac; summary of the method: as §2
CYP2C8 [8] = molecular target: T6, CYP2C8 (Homo sapiens, UniProt P10632); experiment: as §6; format: ADME; settings: probe amodiaquine; summary of the method: as §2
CYP2B6 [9] = molecular target: T4, CYP2B6; experiment: Inhibition of CYP2B6 (unknown origin) using bupropion substrate at 2.5 uM; format: ADME; settings: probe bupropion; summary of the method: as §2
CYP2C8 [10] = molecular target: T6, CYP2C8; experiment: Inhibition of CYP2C8 (unknown origin) using amodiaquine substrate at 2.5 uM; format: ADME; settings: probe amodiaquine; summary of the method: as §2
CYP2C19 = CYP2C19 (Homo sapiens, UniProt P33261); experiment: Inhibition of CYP2C19 (unknown origin) using (S)-mephentoin substrate at 2.5 uM; format: ADME; settings: probe (S)-mephentoin; summary of the method: as §2
CYP3A4 [11] = molecular target: T7, CYP3A4 (Homo sapiens, UniProt P08684); experiment: Inhibition of CYP3A4 (unknown origin) using testosterone substrate at 2.5 uM; format: ADME; settings: probe testosterone; summary of the method: as §2
CYP2D6 [12] = molecular target: T3, CYP2D6; experiment: Inhibition of CYP2D6 (unknown origin) using dextromethophan substrate at 2.5 uM; format: ADME; settings: probe dextromethophan; summary of the method: as §2
CYP2C9 [13] = molecular target: T5, CYP2C9; experiment: Inhibition of CYP2C9 (unknown origin) using diclofenac substrate at 2.5 uM; format: ADME; settings: probe diclofenac; summary of the method: as §2
CYP3A4 [14] = molecular target: T7, CYP3A4; experiment: Inhibition of CYP3A4 (unknown origin) using midazolam substrate at 2.5 uM; format: ADME; settings: probe midazolam; summary of the method: as §2
CYP1A2 = CYP1A2 (Homo sapiens, UniProt P05177); experiment: Inhibition of CYP1A2 (unknown origin) using tacrin substrate at 2.5 uM; format: ADME; settings: probe tacrin; summary of the method: as §2
CYP1A2, sequence (P05177 whole entry): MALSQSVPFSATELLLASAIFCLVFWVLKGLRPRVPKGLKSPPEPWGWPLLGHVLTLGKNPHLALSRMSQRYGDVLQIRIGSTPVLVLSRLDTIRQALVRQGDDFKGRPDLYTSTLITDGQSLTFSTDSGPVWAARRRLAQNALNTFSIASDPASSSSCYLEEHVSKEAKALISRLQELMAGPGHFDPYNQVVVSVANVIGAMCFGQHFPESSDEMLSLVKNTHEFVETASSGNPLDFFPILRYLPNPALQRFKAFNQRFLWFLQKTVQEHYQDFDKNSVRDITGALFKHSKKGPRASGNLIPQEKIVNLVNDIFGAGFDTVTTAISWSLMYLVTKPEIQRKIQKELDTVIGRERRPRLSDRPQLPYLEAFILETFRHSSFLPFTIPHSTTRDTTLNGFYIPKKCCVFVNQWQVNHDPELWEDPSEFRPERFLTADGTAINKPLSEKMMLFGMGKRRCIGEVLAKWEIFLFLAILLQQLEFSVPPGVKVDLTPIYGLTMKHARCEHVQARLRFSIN

T7 sequence (P08684 whole entry): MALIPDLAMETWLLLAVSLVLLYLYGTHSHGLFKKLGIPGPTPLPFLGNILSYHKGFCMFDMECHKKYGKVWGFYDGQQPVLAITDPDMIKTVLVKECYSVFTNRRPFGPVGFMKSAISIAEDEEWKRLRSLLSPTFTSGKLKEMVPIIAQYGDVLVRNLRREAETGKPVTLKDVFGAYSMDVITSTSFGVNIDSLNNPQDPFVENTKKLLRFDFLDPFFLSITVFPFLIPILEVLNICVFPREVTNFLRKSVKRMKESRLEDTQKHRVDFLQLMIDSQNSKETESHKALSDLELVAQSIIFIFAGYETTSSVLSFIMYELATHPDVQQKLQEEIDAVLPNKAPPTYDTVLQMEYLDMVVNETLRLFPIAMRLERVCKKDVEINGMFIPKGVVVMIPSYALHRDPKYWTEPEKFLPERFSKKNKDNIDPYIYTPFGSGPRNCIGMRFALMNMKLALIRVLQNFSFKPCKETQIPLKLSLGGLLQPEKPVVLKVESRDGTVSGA
T3 sequence (P10635 whole entry): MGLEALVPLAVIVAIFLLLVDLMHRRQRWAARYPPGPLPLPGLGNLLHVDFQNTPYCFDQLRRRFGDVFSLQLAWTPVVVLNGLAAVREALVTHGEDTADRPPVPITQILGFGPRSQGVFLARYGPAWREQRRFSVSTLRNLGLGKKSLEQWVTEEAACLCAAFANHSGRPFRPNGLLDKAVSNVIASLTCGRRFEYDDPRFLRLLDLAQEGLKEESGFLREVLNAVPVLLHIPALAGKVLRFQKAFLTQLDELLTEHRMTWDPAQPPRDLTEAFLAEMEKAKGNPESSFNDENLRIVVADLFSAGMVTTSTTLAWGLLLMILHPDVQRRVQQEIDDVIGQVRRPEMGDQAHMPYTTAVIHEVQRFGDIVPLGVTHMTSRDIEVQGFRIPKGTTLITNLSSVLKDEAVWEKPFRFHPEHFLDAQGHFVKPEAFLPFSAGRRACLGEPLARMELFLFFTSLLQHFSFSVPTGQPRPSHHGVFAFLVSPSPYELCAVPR
Coagulation factor X (Homo sapiens), sequence (P00742 41-179 limits assumed): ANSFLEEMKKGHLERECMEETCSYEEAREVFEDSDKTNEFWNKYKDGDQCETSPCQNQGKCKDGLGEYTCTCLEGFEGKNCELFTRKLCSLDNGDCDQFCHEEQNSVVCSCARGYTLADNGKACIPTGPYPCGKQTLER
Coagulation factor X (Homo sapiens), sequence (P00742 235-488 limits assumed): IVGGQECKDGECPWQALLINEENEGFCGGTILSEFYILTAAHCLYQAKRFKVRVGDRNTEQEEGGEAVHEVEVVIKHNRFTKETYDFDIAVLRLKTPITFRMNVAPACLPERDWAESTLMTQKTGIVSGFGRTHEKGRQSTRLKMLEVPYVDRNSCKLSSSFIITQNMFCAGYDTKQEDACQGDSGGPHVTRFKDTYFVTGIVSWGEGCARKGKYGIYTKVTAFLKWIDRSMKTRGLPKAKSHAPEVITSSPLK
T5 sequence (P11712 whole entry): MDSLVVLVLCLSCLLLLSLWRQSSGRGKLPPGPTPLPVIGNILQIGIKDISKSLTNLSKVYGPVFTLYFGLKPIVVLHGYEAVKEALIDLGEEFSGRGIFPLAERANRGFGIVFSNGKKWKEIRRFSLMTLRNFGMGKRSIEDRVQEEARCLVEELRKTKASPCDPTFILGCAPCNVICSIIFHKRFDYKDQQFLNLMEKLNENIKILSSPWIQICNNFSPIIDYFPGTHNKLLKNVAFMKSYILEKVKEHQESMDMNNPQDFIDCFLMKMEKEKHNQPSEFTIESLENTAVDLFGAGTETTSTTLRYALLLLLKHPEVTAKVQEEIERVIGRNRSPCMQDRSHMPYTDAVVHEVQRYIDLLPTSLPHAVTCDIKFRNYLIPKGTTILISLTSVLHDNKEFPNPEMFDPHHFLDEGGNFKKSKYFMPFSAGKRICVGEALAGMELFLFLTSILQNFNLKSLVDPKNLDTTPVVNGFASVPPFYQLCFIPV
CYP2C19, sequence (P33261 whole entry): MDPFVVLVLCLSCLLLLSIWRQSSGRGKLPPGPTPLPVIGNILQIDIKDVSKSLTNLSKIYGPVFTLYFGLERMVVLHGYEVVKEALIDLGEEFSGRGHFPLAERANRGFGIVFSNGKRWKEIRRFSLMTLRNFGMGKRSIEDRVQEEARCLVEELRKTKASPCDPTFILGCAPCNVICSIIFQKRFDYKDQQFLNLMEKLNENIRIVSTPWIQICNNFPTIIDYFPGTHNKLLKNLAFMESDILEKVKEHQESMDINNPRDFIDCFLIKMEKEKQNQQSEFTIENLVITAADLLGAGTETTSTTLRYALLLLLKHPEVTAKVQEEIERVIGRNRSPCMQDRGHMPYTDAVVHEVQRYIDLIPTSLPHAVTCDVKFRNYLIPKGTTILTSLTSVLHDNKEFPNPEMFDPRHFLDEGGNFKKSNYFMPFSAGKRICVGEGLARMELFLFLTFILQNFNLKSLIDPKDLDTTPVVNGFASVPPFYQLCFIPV
Cytochrome P450 2D6, sequence (P10635 whole entry): as the sequence (P10635 whole entry) above
Cytochrome P450 2C9, sequence (P11712 whole entry): as the sequence (P11712 whole entry) above

inhibition (INH) (Cytochrome P450 2D6): > 10%
inhibition [1]: < 10%
inhibition [2]: < 10%
inhibition (INH) (Cytochrome P450 2B6): > 10%
inhibition (INH) (Cytochrome P450 2C9): > 10%
inhibition (INH) (Cytochrome P450 2C8): > 10%
Structure (SMILES): Cc1cc(CNC(=O)c2cc(C(=O)NCc3ccc(F)c(C)c3)ncn2)ccc1F

Structure (SMILES): Oc1nc(SCc2ccc(Cl)cc2)nc2c1CCC2
t1/2 (Liver microsome [3]): 6.8 min
t1/2 (Liver): 1.3 min
t1/2 (Liver microsome [4]): 10.4 min

Structure (SMILES): COC(=O)c1ccc(CSc2nc3c(c(=O)[nH]2)CCC3)cc1
inhibition at 20 µM (CYP2D6 [5]): < 50%
inhibition at 20 µM (CYP2B6 [6]): < 50%
t1/2 (Liver microsome [3]): 1.8 min
inhibition at 20 µM (CYP2C9 [7]): 17%
t1/2 (Liver): 2 min
inhibition at 20 µM (CYP2C8 [8]): < 50%

inhibition [1]: < 10%
inhibition at 2.5 µM (CYP2B6 [9]): < 50%
inhibition at 2.5 µM (CYP2C8 [10]): < 50%
inhibition [2]: < 10%
inhibition at 2.5 µM (CYP2C19): < 50%
inhibition at 2.5 µM (CYP3A4 [11]): < 50%
inhibition at 2.5 µM (CYP2D6 [12]): < 50%
inhibition at 2.5 µM (CYP2C9 [13]): < 50%
inhibition at 2.5 µM (CYP3A4 [14]): < 50%
inhibition at 2.5 µM (CYP1A2): 17%
Structure (SMILES): Cn1c(=O)n(Cc2ccc(C(=O)O)cc2)c(=O)c2cc(C#CCc3ccccc3)ccc21

— ChEMBL document CHEMBL3352788, “Characterization of selective exosite-binding inhibitors of matrix metalloproteinase 13 that prevent articular cartilage degradation in vitro” (J Med Chem, 2014)
